Compound activity: PubChem BioAssay, several laboratories
Thrombin inh = thrombin (human) inhibition; alpha-thrombin, Boc-VPR-AMC fluorogenic substrate cleavage; inhibition, % at 5 µM; 220,000 compounds, 0.26% hits; AID 1046;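 active means inhibition at or above 40%; inactive means inhibition below 40%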;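 further: 0% = enzyme with no compound and 100% = wells without enzyme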
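System: Human alpha-thrombin protein | Medium: pH 7.5 Tris (50 mM) with NaCl 150 mM, Tween 20 0.05% | Times: Enzyme reaction carried out at room temperature | Detection: AMC fluorescence, 355/460 nm | Evaluation: Percent inhibition scaled between no-compound controls and no-enzyme blanks | Benchmarks: Enzyme without compound as high, wells lacking enzyme as low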
FXIIa inh = blocks human coagulation factor XIIa protease activity | P00748 | purified FXIIa, Boc-QGR-AMC fluorogenic substrate, 2 h | inhibition, % at 5 µM | 220,000 compounds, 0.3% hits | AID 800; in the data active means inhibition above about 40%;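 further: 0% = enzyme with no compound and 100% = blank without enzyme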
Furin inh = human furin inhibition; P09958; purified furin, fluorogenic substrate cleavage; inhibition, % at 20 µM or 30 µM; 220,000 compounds, 0.061% hits; AID 463115; in the data active means inhibition above about 25%
FXIa inh 1536 = blocks human coagulation factor XIa protease activity; P03951; AID 798; inhibition, % at 5 µM; 220,000 compounds, 0.14% hits; purified FXIa, Boc-Glu-Ala-Arg-AMC fluorogenic substrate;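 active means inhibition of at least 40%; inactive means inhibition below 40%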;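 further: fluorescence of freed AMC excited at 355 nm; 0% = enzyme without compound and 100% = no enzyme blank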
Target sequence (P03951 19-387 limits assumed): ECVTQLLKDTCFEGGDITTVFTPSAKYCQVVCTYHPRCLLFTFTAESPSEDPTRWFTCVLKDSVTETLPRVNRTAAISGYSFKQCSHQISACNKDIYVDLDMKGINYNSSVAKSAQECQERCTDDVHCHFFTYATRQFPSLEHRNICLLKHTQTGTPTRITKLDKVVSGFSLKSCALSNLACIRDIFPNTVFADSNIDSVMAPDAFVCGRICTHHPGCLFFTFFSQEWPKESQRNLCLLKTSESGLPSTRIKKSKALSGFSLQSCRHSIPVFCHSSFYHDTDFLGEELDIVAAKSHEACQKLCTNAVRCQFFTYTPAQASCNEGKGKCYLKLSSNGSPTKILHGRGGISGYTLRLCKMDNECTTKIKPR
Target sequence (P03951 388-625 limits assumed): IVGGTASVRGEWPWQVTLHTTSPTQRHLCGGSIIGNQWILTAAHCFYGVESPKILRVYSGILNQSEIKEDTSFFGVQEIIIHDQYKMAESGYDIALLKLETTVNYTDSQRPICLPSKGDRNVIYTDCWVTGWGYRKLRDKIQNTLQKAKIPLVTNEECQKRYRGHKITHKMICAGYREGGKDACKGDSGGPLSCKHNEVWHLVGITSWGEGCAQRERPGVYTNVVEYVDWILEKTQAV
KLK5 inh = blocks human kallikrein 5 protease activity. Q9Y337. recombinant hK5, fluorogenic AMC substrate cleavage. inhibition, % at 5 µM. 210,000 compounds, 0.59% hits;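 active means inhibition of 40% or more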;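 further: 0% = enzyme controls without compound and 100% = no-enzyme blanks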
Numbers without * were called inactive; / = no result shown. Compounds with a hit are over-represented: about 1.1% of the library has one in this group of screens.

SMILES | Thrombin inh | FXIIa inh | Furin inh | FXIa inh 1536 | KLK5 inh
O=C1NCCCCC1NS(=O)(=O)c1ccc(F)c(F)c1 (stereo not given) | -6.7 | 3.2 | -10.5 | 0.5 | 1.8
Cc1noc(C)c1S(=O)(=O)N1CCC(C(=O)NCCC2=CCCCC2)CC1 | -3.7 | 1.1 | -21.7 | -9.3 | -1.6
COCCCNC(=O)CC1Oc2ccccc2NC1=O (stereo not given) | 16.2 | 11.2 | -9.6 | 14.2 | 55.8*
Cc1ccc(S(=O)(=O)N(CC(=O)NCCC2=CCCCC2)Cc2ccccc2)cc1 | 4.8 | 42.0* | -1.6 | 12.2 | -14.9
COc1cc2c(cc1OC)C(C)N(C(=O)c1sc(-c3cnccn3)nc1C)CC2 (stereo not given) | -4.6 | 1.6 | -9.5 | -0.5 | 0.5
COc1ccc(C2=CSC3=NCCN23)cc1F | 14.0 | 101.1* | -8.3 | 4.5 | 35.9
Cc1ccc(S(=O)(=O)N2CCOCC2)cc1N/N=C(\C#N)c1nc2ccccc2[nH]1 | -0.8 | 12.8 | 4.5 | 6.4 | -1.8
Nc1c(-c2ccccc2)cnn1-c1ccc(C(=O)O)cc1 | 3.1 | 11.9 | -13.2 | -4.6 | -27.5
CCO[C@H]1OC(C(=O)N2CCN(C)CC2)=C[C@@H](c2ccc(Br)cc2)[C@@H]1CCCO | -3.7 | 2.4 | -29.1 | -2.6 | -1.8
CCOC(=O)CSc1n[nH]c(NC(=O)c2cccc(C(F)(F)F)c2)n1 | 77.7* | 14.8 | -18.4 | -7.5 | 38.9
O=C(CCc1ccccc1)Nc1ncc2c(n1)CCCC2=O | 1.5 | 20.3 | -5.6 | 7.4 | 3.5
O=C(CN(Cc1ccccc1)S(=O)(=O)c1ccc(F)cc1)NCCC1=CCCCC1 | 6.1 | 21.9 | -14.3 | 2.2 | -5.4
O=C(O)CCn1c(=S)n(CCC(=O)O)c2ccccc21 | -2.9 | 6.2 | -11.2 | -5.4 | -0.6
CCC(=O)Nc1cccc(-c2nc3ccccc3c(=O)o2)c1 | 5.8 | 17.9 | -1.1 | 13.0 | 47.4*
O=C(Nc1ccccc1)c1cccc(N2C(=O)CCC2=O)c1 | 19.2 | 16.8 | -18.9 | 11.4 | 63.5*
CCCn1cc(C(=O)OCC)c(=O)c2cc(F)c(F)cc21 | 4.2 | 31.2 | -4.9 | 64.9* | 23.1
O=C(Nc1ccc2c(c1)C(=O)NC2=O)c1ccc2ncsc2c1 | -4.9 | 4.2 | -14.4 | -3.4 | -10.1
CN(NC1OC(=O)c2ccccc21)c1ccc(Cl)cc1[N+](=O)[O-] (stereo not given) | -6.0 | 5.0 | -8.6 | 4.1 | -6.1
CCc1cccc(Oc2nn[nH]n2)c1 | 19.6 | 15.9 | -11.4 | 8.7 | 77.2*
Cc1ccc(C(=O)N/N=C\c2c(C)nn(-c3ccccc3)c2Cl)cn1 | 12.4 | 10.5 | -10.5 | 9.8 | 40.8*
CCCn1c(=N)n(CC(=O)c2cccs2)c2ccccc21 | 8.2 | 17.4 | -18.2 | 4.7 | 7.2
Cc1ccc(NC(=S)NCCc2ccccc2)nc1 | -1.2 | 12.6 | -15.2 | 53.9* | 9.8
N#C/C(=C\c1ccc(Cl)cc1)c1n[nH]c(Cn2cncn2)n1 | -5.2 | 11.8 | -15.4 | -5.5 | -18.1
CCOC(=O)c1cc(-c2ccc(C)cc2)n(CCC(=O)NCCN(C)C)c1C | -0.8 | -10.4 | -8.6 | -0.9 | 4.1
O=C(Nc1ccc(F)cc1)Nc1ccc(NC(=O)c2ccccc2O)cc1 | 9.9 | 12.1 | -14.1 | 7.6 | 7.6
SMILES | Thrombin inh | FXIIa inh | Furin inh | FXIa inh 1536 | KLK5 inh
CCN(CC)S(=O)(=O)c1ccc(C)c(NC(=O)CSc2nc3ccc(C)cc3[nH]2)c1 | -3.2 | 14.4 | -22.6 | 3.7 | -9.4
O=C(NCc1ccc2c(c1)OCO2)c1c[nH]c2ccc(S(=O)(=O)N3CCOCC3)cc2c1=O | 54.9* | 12.7 | -11.0 | 5.5 | -11.6
CCOC(=O)COc1ccc2nsnc2c1Cl | 4.3 | -8.5 | -18.8 | -4.8 | 101.7*
CC(C)C(NC(=O)CSCc1ccc([N+](=O)[O-])cc1)C(C)C | -0.2 | 6.2 | -11.5 | 10.2 | 0.9
COc1cc(/C=N/n2c(-c3cc(C)[nH]n3)n[nH]c2=S)cc(OC)c1OC | -8.8 | -0.9 | -2.1 | -8.1 | 58.2*
Cc1[nH][nH]c(=O)c1C(c1cc([N+](=O)[O-])ccc1O)c1c(C)[nH][nH]c1=O | 22.6 | 7.9 | -8.0 | 13.3 | 57.3*
COc1ccc(NC(=O)C(Cl)=C(Cl)Cl)cn1 | -2.8 | 26.5 | -8.4 | 32.0 | 103.5*
CCOC(=O)CCNC(=O)N1CCCC(CNS(=O)(=O)c2cccs2)C1 (stereo not given) | 41.0* | 35.1 | -10.4 | 36.1 | 17.6
Cc1ccc(NS(=O)(=O)c2ccc(C(=O)OCC(=O)Nc3cc(C)on3)cc2)cc1 | 14.6 | 30.1 | 9.3 | 101.9* | 48.0*
C/C(=N\NC(=O)c1ccc(OC2OCCOC2Oc2ccc(C(=O)N/N=C(\C)c3ccncc3)cc2)cc1)c1ccncc1 (stereo not given) | 3.1 | 18.3 | -6.2 | 6.1 | -0.3
COc1ccc(NC(=O)Nc2ncn(Cc3cccc(C(F)(F)F)c3)n2)cc1OC | -2.5 | 18.8 | 29.2* | -2.1 | -7.7
COc1ccc([N+](=O)[O-])cc1NC(=O)CC1SC(=Nc2cccc(C)c2C)N(/N=C/c2cccc(OC)c2OC)C1=O (stereo not given) | 20.7 | 22.4 | -1.6 | 102.2* | -3.4
Cc1cc(Oc2ccc(-c3nnc(-c4ccccc4)o3)cc2[N+](=O)[O-])ccc1Cl | 17.6 | 24.6 | -6.2 | 19.9 | 43.3*
COc1ccc(C2NC(c3ccc(OC)cc3)C(c3ccccc3)C(=O)C2c2ccccc2)cc1 (stereo not given) | -14.2 | -3.4 | -9.6 | -5.7 | -20.1
CCOC(=O)c1c(NC(=O)CSc2ncccn2)sc2c1CCN(Cc1ccccc1)C2 | 39.2 | 5.1 | 2.2 | 6.3 | 43.2*
O=C1CC(SCc2nc3ccccc3[nH]2)C(=O)N1c1ccc(F)cc1 (stereo not given) | 25.3 | 6.0 | -10.7 | -11.1 | 53.7*
CCOC(=O)c1c(-c2ccc(C)cc2)csc1NC(=O)CCN1CCOCC1 | 42.3* | 11.0 | -13.2 | 6.2 | 22.8
N=C1C(c2nc3ccccc3s2)=C(O)CN1C1CCCCC1 | -11.4 | 3.4 | -26.1 | -1.4 | -2.3
COc1ccc(N2CCN(C(CNC(=O)OCc3ccccc3)c3ccco3)CC2)cc1 (stereo not given) | -6.5 | 10.9 | -15.4 | 1.6 | -1.1
CCN(CC)C(=O)Cn1cc(C(=O)C(=O)N2CC=C(c3ccccc3)CC2)c2ccccc21 | -0.8 | 8.0 | -31.1 | -2.1 | -1.9
COC(=O)c1nnn(CC(=O)Nc2cccc(Cl)c2C)c1C(=O)OC | -0.4 | 6.3 | -16.0 | 0.7 | 2.4
COc1ccc(/C=C/C(=O)N2CCN(S(=O)(=O)c3ccccc3)CC2)cc1OC | 24.8 | 21.6 | 3.9 | 34.2 | 48.2*
COc1ccc(N(CC(=O)NC(C)C)S(=O)(=O)c2ccc(NC(C)=O)cc2)cc1 | 0.7 | 6.0 | -3.6 | 4.1 | -20.9
CCCCOc1ccc(-c2ncc([N+](=O)[O-])cn2)cc1 | 0.5 | 8.3 | -19.6 | 0.9 | 3.2
CCOc1ccc(CN(C)CC(=O)Nc2ccc(N3CCOCC3)cc2)cc1OC | -4.1 | 8.1 | -25.3 | 4.2 | -7.7
Cc1c(N/C(=N/S(=O)(=O)c2ccc(Cl)cc2)c2ccccc2)c(=O)n(-c2ccccc2)n1C | -9.2 | 2.2 | -3.7 | 0.6 | -18.3
Cc1c(Cl)cccc1Nc1nc(N)nc(CN2CCc3ccccc3C2)n1 | 0.5 | 43.1* | -15.6 | 26.9 | -26.3
COC(=O)c1c(-c2c(Cl)cccc2Cl)noc1C(=O)NN | -9.2 | -0.6 | -11.8 | -0.2 | -5.0
Cc1cc2cc(CN(Cc3ccc4c(c3)OCO4)C(=O)c3ccco3)c(=O)[nH]c2cc1C | 15.3 | 9.0 | -13.2 | 1.5 | 54.5*
CNC(=O)/C(C#N)=C/c1c(N(Cc2ccccc2)Cc2ccccc2)nc2c(C)cccn2c1=O | 24.6 | 24.3 | -4.0 | 9.6 | 49.5*
